Data taken from ChEMBL document CHEMBL1149175, “Integrating fragment assembly and biophysical methods in the chemical advancement of small-molecule antagonists of IL-2: an approach for inhibiting protein-protein interactions” (J Med Chem, 2004).

What was measured:
Interleukin-2 [1] = target: T1, Interleukin-2 (Homo sapiens, UniProt P60568); assay: Concentration required to inhibit mouse interleukin-2 alpha receptor was determined by SPA assay
Outline: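 SPA: compounds as 3-fold serial dilutions in DMSO added to 10 nM tritiated propionic acid-labeled IL-2 in Superblock, then to biotinylated IL-2Rα on streptavidin scintillant beads (0.7 mg/mL). Scintillation from receptor-bound IL-2 counted; IC50 by nonlinear regression of counts vs concentration.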
Target sequence in this assay (P60568 whole entry): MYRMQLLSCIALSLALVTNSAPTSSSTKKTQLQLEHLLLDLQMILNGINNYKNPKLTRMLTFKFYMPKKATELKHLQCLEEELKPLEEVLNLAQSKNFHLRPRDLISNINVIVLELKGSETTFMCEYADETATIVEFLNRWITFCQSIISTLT

Interleukin-2 [2] = target: T1, Interleukin-2; assay: Inhibition of mouse interleukin-2 alpha receptor by ELISA; conditions: target entry is the homologue from another species
Outline: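 ELISA: 15 nM biotinylated IL-2Rα captured on streptavidin-coated wells; 3-fold serial compound dilutions with 5 nM IL-2 (2% DMSO final) in Superblock/0.01% Tween 20 incubated on receptor.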
Target sequence in this assay (P60568 whole entry): as above

Interleukin-2 [3] = target: T1, Interleukin-2; assay: Effective concentration required against phosphorylation of Mammary gland factor/STAT5; format: functional, Mus musculus
Outline: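 Mouse CTLL-2 T cells grown to about 1 × 10^6 cells/mL in RPMI/IL-2, starved of IL-2 overnight, then given 2-fold serial compound dilutions in medium with 0.1 ng/mL human IL-2 for 30 min at 37 °C. Phospho-STAT5 measured by western blot and densitometry, plotted against concentration; average of three experiments.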
Target sequence in this assay (P60568 whole entry): as above

Interleukin-2 [4] = target: T1, Interleukin-2; assay: Dissociation constant for human Interleukin-2 by SPR assay
Target sequence in this assay (P60568 whole entry, looked up): as the sequence (P60568 whole entry) above

Interleukin-2 [5] = target: T1, Interleukin-2; assay: Inhibition of mouse Interleukin-2 receptor alpha; conditions: target entry is the homologue from another species
Target sequence in this assay (P60568 whole entry): as above

[6] = Volume distribution (steady state) of compound was determined in mouse; format: ADME, organism-based; conditions: in vivo, read-out: Vss
Outline: (§1)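 Male CD-1 mice, 10 mg/kg IV bolus via lateral tail vein, 2.5 mg/mL in PEG 400; three mice per time point. Cardiac blood into sodium-EDTA at 0.5–8 h, plasma by LC-MS/MS against a plasma standard curve; parameters from mean concentration–time profiles.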

[7] = Plasma clearance in mouse; format: ADME, organism-based; conditions: read-out: Clp; outline: as §1

IC50 (Interleukin-2 [1]) [µM] | IC50 (Interleukin-2 [2]) [µM] | Compound | other results
50 |  | COc1ccc(-c2cc(C3CCN(C(=O)CNC(=O)[C@H](N=C(N)N)C4CCCCC4)CC3)[nH]n2)c(Cl)c1 | 
20 |  | Cn1nc(-c2cccc(Cl)c2Cl)cc1C1CCN(C(=O)CNC(=O)[C@H](N=C(N)N)C2CCCCC2)CC1 | 
2 |  | CC(C)C[C@@H](N=C(N)N)C(=O)NCC(=O)N1CCC(c2cc(-c3cccc(Cl)c3Cl)nn2C)CC1 | EC50 (Interleukin-2 [3]): ~25 µM
30 |  | N=C(N)N[C@@H](C(=O)NCC(=O)N1CCC(c2cc(-c3ccc(O)cc3Cl)[nH]n2)CC1)C1CCCCC1 | 
150 |  | Cc1cccc(-c2cc(C3CCN(C(=O)CNC(=O)[C@H](N=C(N)N)C4CCCCC4)CC3)[nH]n2)c1 | 
40 |  | NC(N)=N[C@@H](C(=O)NCC(=O)N1CCC(c2cc(-c3ccccc3Cl)n[nH]2)CC1)C1CCCCC1 | 
10 |  | N=C(N)N[C@@H](C(=O)NCC(=O)N1CCC(c2cc(-c3ccc(Cl)cc3Cl)[nH]n2)CC1)C1CCCCC1 | 
110 |  | NC(N)=N[C@@H](C(=O)NCC(=O)N1CCC(c2cc(-c3ccc(Cl)c(Cl)c3)n[nH]2)CC1)C1CCCCC1 | 
130 |  | Cc1cccc(-c2cc(C3CCN(C(=O)CNC(=O)[C@H](N=C(N)N)C4CCCCC4)CC3)[nH]n2)c1C | 
50 |  | Cn1nc(C2CCN(C(=O)CNC(=O)[C@H](N=C(N)N)C3CCCCC3)CC2)cc1-c1cccc(Cl)c1Cl | 
500 |  | NC(N)=N[C@@H](C(=O)NCC(=O)N1CCC(c2nc(-c3ccc(Cl)cc3Cl)no2)CC1)C1CCCCC1 | 
120 |  | NC(N)=N[C@@H](C(=O)NCC(=O)N1CCC(c2cc(-c3ccccc3)n[nH]2)CC1)C1CCCCC1 | 
400 |  | CC1C(c2cccc(Cl)c2Cl)=NN=C1C1CCN(C(=O)CNC(=O)[C@H](N=C(N)N)C2CCCCC2)CC1 (some centres undefined) | 
50 |  | Cc1ccccc1-c1cc(C2CCN(C(=O)CNC(=O)[C@H](N=C(N)N)C3CCCCC3)CC2)[nH]n1 | 
130 |  | NC(N)=N[C@@H](C(=O)NCC(=O)N1CCC(c2cc(-c3cccc(Cl)c3)n[nH]2)CC1)C1CCCCC1 | 
150 |  | N=C(N)N[C@@H](C(=O)NCC(=O)N1CCC(c2cccc(-c3ccc(Cl)cc3Cl)c2)CC1)C1CCCCC1 | 
8.1 |  | CC(C)C[C@@H](N=C(N)N)C(=O)NCC(=O)N1CCC(c2cc(-c3ccc(O)c(Cl)c3Cl)nn2C)CC1 | 

Second part, the compound before the results:

Compound | IC50 (Interleukin-2 [1]) [µM] | IC50 (Interleukin-2 [2]) [µM] | other results
COc1ccc(-c2cc(C3CCN(C(=O)CNC(=O)[C@@H](CC(C)C)N=C(N)N)CC3)n(C)n2)c(Cl)c1Cl | 3.5 |  | 
COC(=O)[C@H](Cc1ccc(C#Cc2ccccc2)cc1)NC(=O)CNC(=O)CN(C)C(=N)N |  | 1200 | 
CC[C@@H](C)[C@H](N=C(N)N)C(=O)NCC(=O)N[C@@H](Cc1ccc(C#Cc2ccccc2)cc1)C(=O)OC |  | 26 | 
COC(=O)[C@H](Cc1ccc(C#Cc2ccccc2)cc1)NC(=O)CNC(=O)[C@@H](CC1CCCCC1)N=C(N)N |  | 37 | 
COC(=O)[C@H](Cc1ccc(C#Cc2ccccc2)cc1)NC(=O)CNC(=O)CNC(=N)N |  | > 2000 | 
COC(=O)[C@H](Cc1ccc(C#Cc2ccccc2)cc1)NC(=O)CNC(=O)[C@@H](C)N=C(N)N |  | ~2000 | 
COCC(=O)N[C@@H](Cc1ccc(C#Cc2ccccc2)cc1)C(=O)O |  |  | KdSPA (Interleukin-2 [4]): 1.5 mM; IC50 (Interleukin-2 [5]): 2200 µM
CC(C)C[C@@H](N=C(N)N)C(=O)NCC(=O)N1CCC(c2cc(-c3ccc(OCc4ccc(C(=O)O)cc4)c(Cl)c3Cl)nn2C)CC1 | 0.2 |  | 
COC(=O)[C@H](Cc1ccc(C#Cc2ccccc2)cc1)NC(=O)CNC(=O)[C@@H](N=C(N)N)C(C)(C)C |  | 9 | 
CC(C)C[C@@H](N=C(N)N)C(=O)NCC(=O)N1CCC(c2cc(-c3ccc(OCc4cccc(C(=O)O)c4)c(Cl)c3Cl)nn2C)CC1 | 0.4 |  | 
COC(=O)[C@H](Cc1ccc(C#Cc2ccccc2)cc1)NC(=O)CNC(=O)[C@H]1CCCN1C(=N)N |  | 1000 | 
CC(C)C[C@@H](N=C(N)N)C(=O)NCC(=O)N1CCC(c2cc(-c3ccc(OCc4ccc(CC(=O)O)cc4)c(Cl)c3Cl)nn2C)CC1 | 0.6 |  | 
COC(=O)[C@H](Cc1ccc(C#Cc2ccccc2)cc1)NC(=O)C[C@H]1CCCN(C(=N)N)C1 |  |  | EC50 (Interleukin-2 [3]): 100 µM; IC50 (Interleukin-2 [5]): 7 µM
COC(=O)[C@H](Cc1ccc(C#Cc2ccccc2)cc1)NC(=O)CNC(=O)[C@H](N=C(N)N)C1CCCCC1 |  | 20 | 
CC(C)C[C@@H](NC(=N)N)C(=O)NCC(=O)N1CCC(c2cc(-c3ccc(OCc4ccc(C(=O)O)o4)c(Cl)c3Cl)nn2C)CC1 |  |  | Vd [6]: 1.1 L/kg; clearance [7]: 13.6 mL/min/kg
COC(=O)[C@H](Cc1ccc(C#Cc2ccccc2)cc1)NC(=O)CNC(=O)[C@H](N=C(N)N)C(C)C |  | > 2000 | 
COC(=O)[C@H](Cc1ccc(C#Cc2ccccc2)cc1)NC(=O)CNC(=O)[C@@H]1CCCN1C(=N)N |  | 720 | 
COC(=O)[C@H](Cc1ccc(C#Cc2ccccc2)cc1)NC(=O)CNC(=O)[C@@H](CCC(N)=O)N=C(N)N |  | 900 | 
COC(=O)c1ccc(COc2ccc(-c3cc(C4CCN(C(=O)CNC(=O)[C@@H](CC(C)C)N=C(N)N)CC4)n(C)n3)c(Cl)c2Cl)cc1 | 40 |  | 
COC(=O)[C@H](Cc1ccc(C#Cc2ccccc2)cc1)NC(=O)CNC(=O)[C@H](C)N=C(N)N |  | 280 | 
COC(=O)[C@H](Cc1ccc(C#Cc2ccccc2)cc1)NC(=O)CNC(=O)[C@@H](N=C(N)N)C(C)C |  | 80 | 
CNC(=O)C[C@H]1CCCN(C(=N)N)C1 |  |  | IC50 (Interleukin-2 [5]): > 10000 µM
CC(C)C[C@@H](N=C(N)N)C(=O)NCC(=O)N1CCC(c2cc(-c3ccc(OCc4ccccc4)c(Cl)c3Cl)nn2C)CC1 | 35 |  | 
